Measured values taken from PMC6008205 (Journal of controlled release : official journal of the …, 2018).

Assays:
[1] = ANS spectrofluorimetric analysis of hydrophobic regions; type: physicochemical; details: ANS 0.2 µM, CSPNs 2–16 µM, excitation 356 nm; relative to 2F-RT
Outline: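 Test peptides were dissolved in water at 2–16 µM, and the ANS probe was added at 0.2 µM. Spectra were read on a fluorescence microplate reader at ambient temperature, with excitation at 356 nm and emission scanned from 380–600 nm. All measurements were done in triplicate and reported as arithmetic mean ± standard deviation.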

[2] = Tapping mode AFM analysis of nanodrill size and mechanical stability; details: tapping mode AFM on mica under water, 400 µM peptide solution
[3] = Dynamic light scattering particle size and PDI of CSPNs; type: physicochemical; details: DLS in ultrapure water, peptide nanodrills 0.4 mM, triplicate
Outline: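 Nanodrills formed spontaneously on vortexing peptide in ultrapure water or PBS pH 7.4. They were measured at 0.4 mM by dynamic light scattering in a quartz cuvette after 2 min equilibration. Measurements were done in triplicate and reported as arithmetic mean ± standard deviation.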

FFF--(RADA)2-Tat [3F-RT]
Mean ANS fluorescence intensity compared to 2F-RT [1]: five-fold increase | Aspect ratio by AFM [2]: 6.2±3.9 | Nanodrill size (length) by AFM [2]: 105±67 nm | PDI [3]: 0.434
